According to PMC3631442 (ACS chemical biology, 2013):
No end group written: not given here. *: point of attachment. Biotin = O=C1N[C@H]2[C@H](CS[C@H]2CCCCC(=O)*)N1; PEG4 = NCCOCCOCCOCCOCCC(=O)O

Legend:
[1] = target: Mcl-1 (Homo sapiens, UniProt Q07820); assay: Fluorescence polarization competition with fluoresceinated Bim BH3; type: binding
[2] = target: T1, Bfl-1 (Homo sapiens, UniProt Q16548); assay: Bio-layer interferometry; type: binding
T1 sequence (Q16548 1-151 limits assumed): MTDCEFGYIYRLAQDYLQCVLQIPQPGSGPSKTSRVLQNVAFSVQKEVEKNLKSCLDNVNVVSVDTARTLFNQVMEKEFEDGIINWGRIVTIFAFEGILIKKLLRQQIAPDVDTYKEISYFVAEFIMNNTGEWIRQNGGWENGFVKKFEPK
In short: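 Biotinylated 23-residue test peptide (free N-terminus, amidated C-terminus), at 0.1 mg/ml, loaded on streptavidin biosensors to ~0.42 response units. Protein at 2–3 concentrations (30–250 nM) associated for 10 min, then dissociated for 60 min in 20 mM phosphate, 50 mM NaCl, 0.1% BSA, pH 7.5. Off-rate upper bound taken from signal fluctuation over 1000 s. Association phase fit for kon and Rmax.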

[3] = target: T2, Bcl-w (Homo sapiens, UniProt Q92843); assay: Fluorescence polarization competition with fluoresceinated Bim BH3; type: binding
T2 sequence (Q92843 1-193): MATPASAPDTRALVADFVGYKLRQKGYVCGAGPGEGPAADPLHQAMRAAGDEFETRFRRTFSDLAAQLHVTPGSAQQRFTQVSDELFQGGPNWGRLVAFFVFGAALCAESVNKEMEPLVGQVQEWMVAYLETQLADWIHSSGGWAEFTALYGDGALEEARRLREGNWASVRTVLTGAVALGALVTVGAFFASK

[4] = target: T1, Bfl-1; assay: as above; type: binding
[5] = target: Bcl-2 (Homo sapiens, UniProt P10415); assay: as above; type: binding
Chain of Bcl-2 (Homo sapiens, UniProt P10415) (P10415 whole entry): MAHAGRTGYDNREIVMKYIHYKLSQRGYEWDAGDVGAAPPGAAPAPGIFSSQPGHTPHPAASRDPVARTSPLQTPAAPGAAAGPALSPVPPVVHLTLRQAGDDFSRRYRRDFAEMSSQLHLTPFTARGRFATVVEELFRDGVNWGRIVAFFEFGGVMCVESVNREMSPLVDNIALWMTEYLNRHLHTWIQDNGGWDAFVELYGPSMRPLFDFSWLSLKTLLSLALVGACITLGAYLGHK

[6] = target: Bcl-xL (Homo sapiens, UniProt Q07817); assay: as above; type: binding
Chain of Bcl-xL (Homo sapiens, UniProt Q07817) (Q07817 whole entry): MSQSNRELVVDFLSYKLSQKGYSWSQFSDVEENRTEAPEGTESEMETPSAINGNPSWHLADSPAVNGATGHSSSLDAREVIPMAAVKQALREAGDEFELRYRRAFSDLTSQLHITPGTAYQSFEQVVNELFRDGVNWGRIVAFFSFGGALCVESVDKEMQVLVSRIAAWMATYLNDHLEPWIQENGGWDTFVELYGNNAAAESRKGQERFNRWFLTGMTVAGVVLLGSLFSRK

[7] = target: T3, Bfl-1; assay: fluorescence polarisation
T3 sequence (Q16548 whole entry, species assumed, looked up): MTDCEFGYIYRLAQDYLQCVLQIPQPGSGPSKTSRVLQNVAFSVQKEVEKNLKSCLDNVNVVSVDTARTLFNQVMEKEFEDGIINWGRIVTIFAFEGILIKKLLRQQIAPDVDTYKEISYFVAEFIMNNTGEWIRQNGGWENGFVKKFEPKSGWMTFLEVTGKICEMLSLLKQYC

[8] = target: Bcl-w (UniProt Q92843); assay: fluorescence polarisation
[9] = target: 18-residue fluoresceinated Bim BH3 peptide (human); assay: fluorescence polarisation
[10] = target: Puma BH3 BH3 (Homo sapiens) (UniProt Q9BXH1); settings: cited from earlier work
Chain of Puma BH3 BH3 (Homo sapiens) (Q9BXH1 130-155): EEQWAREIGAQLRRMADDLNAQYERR

[11] = target: Bid BH3 BH3 (Homo sapiens) (UniProt P55957); settings: cited from earlier work
Chain of Bid BH3 BH3 (Homo sapiens) (P55957 79-104): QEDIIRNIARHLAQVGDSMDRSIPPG

[12] = target: T4, Bcl-xL (UniProt Q07817-1 1-233); assay: fluorescence polarisation
T4 sequence (Q07817 whole entry): as the sequence (Q07817 whole entry) above

[13] = target: T5, Bcl-w (UniProt Q92843 1-193); assay: fluorescence polarisation
[14] = target: T6, Mcl-1 (UniProt Q07820 1-350); assay: fluorescence polarisation
T6 sequence (Q07820 whole entry): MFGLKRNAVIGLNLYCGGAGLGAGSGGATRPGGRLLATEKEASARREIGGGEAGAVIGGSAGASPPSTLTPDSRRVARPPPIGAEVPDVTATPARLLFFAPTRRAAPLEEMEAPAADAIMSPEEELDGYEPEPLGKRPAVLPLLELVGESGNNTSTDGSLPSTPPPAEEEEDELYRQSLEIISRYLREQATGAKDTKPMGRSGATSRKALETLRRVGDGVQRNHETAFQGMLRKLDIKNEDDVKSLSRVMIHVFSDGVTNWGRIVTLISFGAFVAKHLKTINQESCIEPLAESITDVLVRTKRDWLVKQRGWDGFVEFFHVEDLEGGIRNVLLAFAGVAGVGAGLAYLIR

[15] = target: T7, Bcl-2 (UniProt P10415 1-239); assay: fluorescence polarisation
T7 sequence (P10415 whole entry): as the sequence (P10415 whole entry) above

[16] = target: T3, Bfl-1; assay: fluorescence polarisation; remark: listed apart in the source
[17] = target: T5, Bcl-w; assay: fluorescence polarisation; remark: listed apart in the source
[18] = target: T7, Bcl-2; assay: fluorescence polarisation; remark: listed apart in the source
[19] = target: T4, Bcl-xL; assay: BLI
[20] = target: T6, Mcl-1; assay: BLI

Chain of Mcl-1 (Homo sapiens, UniProt Q07820) (Q07820 whole entry): as the sequence (Q07820 whole entry) above

## Ac-RPEIWIAQELRRAGDVLNAYYAR-NH2 [FA1]
[1]
  Ki: 1 ± 0.1 nM
[2]
  Kd: ≤ 0.3 nM
[2]; pH 7.5, read-out: upper limit on koff, dissociation of Bfl-1 from surface-bound peptide
  koff: ≤ 1.5e-05 s⁻¹
[3]
  Ki: 2 ± 1 nM

## Ac-RPEIWIAQGLRRIGDTWNAYYAR-NH2 [FW1]
[4]; from competition FP Ki values
  fold lower Ki for Bfl-1 compared to Bcl-w: ~ 37 fold
[5]
  Ki: 20 to 30 nM
[6]
  Ki: 20 to 30 nM

## Bim_D3fK with E3gV (peptide)
[7]
  fold increase in binding against Bim D3fK: 2 fold
[8]
  fold weakening of binding against Bim D3fK: 2.5 fold

## Bfl-1 (domain or fragment)
[9]
  Kd: 4 nM

## RPEIWMAQVLRRFGDLLNAYYAR [FD2]
[1]
  Ki: 1 ± 0.1 nM
[4]
  Ki: 3.8 ± 0.7 nM
[4]; from competition FP Ki values
  specificity for Bfl-1 over Bcl-xL, Bcl-2 and Bcl-w: 4-60 fold

## Bfl-1 (from UniProt Q16548)
[10]
  Kd: 50 nM
[11]
  Kd: 50 nM

## Ac-RPEIWLAQYLRRLGDQINAYYAR-NH2 [FD1]
[4]
  Ki: 0.7 ± 0.2 nM

## Ac-RPEIWLAQYLRRLGDQINAYYAR-NH2 [FD1]
[12]
  Ki: 5 nM
[13]
  Ki: 12 nM
[14]
  Ki: 0.1 nM
[15]
  Ki: 7 nM
[16]
  Ki: 0.7 nM

## H-RPEIWMAQVLRRFGDLLNAYYAR-OH [FD2]
[12]
  Ki: 18 nM
[13]
  Ki: 104 nM
[15]
  Ki: 223 nM
[16]
  Ki: 3.8 nM

## Ac-RPEIWIAQELRRAGDVLNAYYAR-NH2 [FA1 (unlabeled, 23 residues)]
[12]
  Ki: 8 nM
[15]
  Ki: 313 nM

## Ac-RPEIWIAQGLRRIGDTWNAYYAR-NH2 [FW1 (unlabeled, 23 residues)]
[12]
  Ki: 20 nM
[13]
  Ki: 298 nM
[14]
  Ki: 0.2 nM
[15]
  Ki: 31 nM

## Ac-IWIAQELRRIGDEFNAYY-NH2 (also: fluoresceinated, site not given here) [18-residue fluoresceinated Bim BH3 peptide]
[17]
  Kd: 15 nM
[18]
  Kd: 5 nM

B1: Biotinylated FA1 (peptide)
peptide: {Biotin-PEG4}-RPEIWIAQELRRAGDVLNAYYAR-NH2
SMILES: CC[C@H](C)[C@H](NC(=O)[C@H](Cc1c[nH]c2ccccc12)NC(=O)[C@@H](NC(=O)[C@H](CCC(=O)O)NC(=O)[C@@H]1CCCN1C(=O)[C@H](CCCNC(=N)N)NC(=O)CCOCCOCCOCCOCCNC(=O)CCCC[C@@H]1SC[C@@H]2NC(=O)N[C@@H]21)[C@@H](C)CC)C(=O)N[C@@H](C)C(=O)N[C@@H](CCC(N)=O)C(=O)N[C@@H](CCC(=O)O)C(=O)N[C@@H](CC(C)C)C(=O)N[C@@H](CCCNC(=N)N)C(=O)N[C@@H](CCCNC(=N)N)C(=O)N[C@@H](C)C(=O)NCC(=O)N[C@@H](CC(=O)O)C(=O)N[C@H](C(=O)N[C@@H](CC(C)C)C(=O)N[C@@H](CC(N)=O)C(=O)N[C@@H](C)C(=O)N[C@@H](Cc1ccc(O)cc1)C(=O)N[C@@H](Cc1ccc(O)cc1)C(=O)N[C@@H](C)C(=O)N[C@@H](CCCNC(=N)N)C(N)=O)C(C)C
[19]
  Kd: ~33 nM
[20]
  Kd: ~6 nM
